Test results from ChEMBL document CHEMBL1134439, “Radioiodinated styrylbenzenes and thioflavins as probes for amyloid aggregates” (J Med Chem, 2001).
Blank lines part the entries; values can stand above or below the molecule they belong to.

Experiments:
[1] = molecular target: T1, Amyloid-beta precursor protein (Homo sapiens, UniProt P05067); experiment: Inhibition constant for aggregates of amyloid beta compared to [125I]IMSB
Outline: (§1)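 Aβ(1-40) or Aβ(1-42) aggregated at 0.5 or 0.25 mg/mL respectively in pH 7.4 buffer (10 mM sodium phosphate, 1 mM EDTA), 37 °C, 36-42 h with shaking. Competition against ¹²⁵I radioligand with fibrils 10-50 nM (final), 10% EtOH, 1 mL. Incubation 3 h room temperature. Bound ligand collected by GF/B filtration, γ-counted. Ki by nonlinear regression. Mean ± SEM, three experiments in duplicate.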

Mus musculus [2] = experiment: Biodistribution was measured in mice kidney 60 minutes after intravenous injection of [125I]-labeled styrylbenzene.; type: ADME, organism-based; settings: in vivo, 1 h
Outline: (§2)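 ICR mice (2-3 months old, 20-30 g) under ether anesthesia received 5-10 µCi ¹²⁵I tracer in 0.15 mL saline by tail-vein injection. Animals were killed by cardiac excision at set times post-injection. Organs were removed, weighed and γ-counted. Values are % dose per organ against diluted injectate aliquots, taking blood and muscle as 7% and 40% of body weight. Mean of 3-4 mice ± SD.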

Mus musculus [3] = experiment: Biodistribution was measured in mice brain 30 minutes after intravenous injection of [125I]-labeled styrylbenzene; type: ADME, organism-based; settings: in vivo, 0.5 h; outline: as §2
Mus musculus [4] = experiment: Biodistribution was measured in mice kidney 30 minutes after intravenous injection of [125I]-labeled styrylbenzene.; type: ADME, organism-based; settings: in vivo, 0.5 h; outline: as §2
Mus musculus [5] = experiment: Biodistribution was measured in mice muscle 24 hours after intravenous injection of [125I]-labeled styrylbenzene.; type: ADME, organism-based, Muscle tissue; settings: in vivo; outline: as §2
Mus musculus [6] = experiment: Biodistribution was measured in mice kidney 2 minutes after intravenous injection of [125I]-labeled styrylbenzene.; type: ADME, organism-based; settings: in vivo; outline: as §2
Mus musculus [7] = experiment: Biodistribution was measured in mice skin 24 hours after intravenous injection of [125I]-labeled styrylbenzene.; type: ADME, organism-based, Zone of skin; settings: in vivo; outline: as §2
Mus musculus [8] = experiment: Biodistribution was measured in mice brain 60 minutes after intravenous injection of [125I]-labeled styrylbenzene; type: ADME, organism-based; settings: in vivo, 1 h; outline: as §2
Mus musculus [9] = experiment: Biodistribution was measured in mice heart 2 minutes after intravenous injection of [125I]-labeled styrylbenzene.; type: ADME, organism-based; settings: in vivo; outline: as §2
Mus musculus [10] = experiment: Biodistribution was measured in mice liver 24 hours after intravenous injection of [125I]-labeled styrylbenzene.; type: ADME, organism-based; settings: in vivo; outline: as §2
Mus musculus [11] = experiment: Biodistribution was measured in mice heart 30 minutes after intravenous injection of [125I]-labeled styrylbenzene.; type: ADME, organism-based; settings: in vivo, 0.5 h; outline: as §2
Mus musculus [12] = experiment: Biodistribution was measured in mice blood 2 minutes after intravenous injection of [125I]-labeled styrylbenzene.; type: ADME, organism-based; settings: in vivo; outline: as §2
Mus musculus [13] = experiment: Biodistribution was measured in mice lung 2 minutes after intravenous injection of [125I]-labeled styrylbenzene.; type: ADME, organism-based; settings: in vivo; outline: as §2
Mus musculus [14] = experiment: Biodistribution was measured in mice spleen 6 hours after intravenous injection of [125I]-labeled thioflavin.; settings: in vivo
Mus musculus [15] = experiment: Biodistribution was measured in mice blood 60 minutes after intravenous injection of [125I]-labeled styrylbenzene.; type: ADME, organism-based; settings: in vivo, 1 h; outline: as §2
Mus musculus [16] = experiment: Biodistribution was measured in mice brain 24 hours after intravenous injection of [125I]-labeled styrylbenzene; type: ADME, organism-based; settings: in vivo, in the assay text read “thioflavin” for “styrylbenzene”; outline: as §2
Mus musculus [17] = experiment: Biodistribution was measured in mice blood 30 minutes after intravenous injection of [125I]-labeled styrylbenzene.; type: ADME, organism-based; settings: in vivo, 0.5 h; outline: as §2
Mus musculus [18] = experiment: Biodistribution was measured in mice liver 6 hours after intravenous injection of [125I]-labeled styrylbenzene.; type: ADME, organism-based; settings: in vivo, in the assay text read “thioflavin” for “styrylbenzene”; outline: as §2
Mus musculus [19] = experiment: Biodistribution was measured in mice muscle 2 minutes after intravenous injection of [125I]-labeled styrylbenzene.; type: ADME, organism-based, Muscle tissue; settings: in vivo, in the assay text read “thioflavin” for “styrylbenzene”; outline: as §2
Mus musculus [20] = experiment: Biodistribution was measured in mice spleen 60 minutes after intravenous injection of [125I]-labeled styrylbenzene.; type: ADME, organism-based; settings: in vivo, 1 h
Outline: (§3)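 ICR mice (2-3 months old, 20-30 g) under ether anesthesia; 0.15 mL saline containing 5-10 µCi ¹²⁵I tracer injected into tail vein. Sacrifice by cardiac excision at set times; organs removed, weighed, γ-counted. Expressed as % dose per organ versus diluted aliquots of injectate. Mean of three or four mice ± SD.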

Mus musculus [21] = experiment: Biodistribution was measured in mice muscle 6 hours after intravenous injection of [125I]-labeled styrylbenzene.; type: ADME, organism-based, Muscle tissue; settings: in vivo; outline: as §2
Mus musculus [22] = experiment: Biodistribution was measured in mice skin 6 hours after intravenous injection of [125I]-labeled styrylbenzene.; type: ADME, organism-based, Zone of skin; settings: in vivo; outline: as §2
Mus musculus [23] = experiment: Biodistribution was measured in mice liver 30 minutes after intravenous injection of [125I]-labeled styrylbenzene.; type: ADME, organism-based; settings: in vivo, 0.5 h; outline: as §2
Mus musculus [24] = experiment: Biodistribution was measured in mice blood 6 hours after intravenous injection of [125I]-labeled styrylbenzene.; type: ADME, organism-based; settings: in vivo; outline: as §2
Mus musculus [25] = experiment: Biodistribution was measured in mice brain 2 minutes after intravenous injection of [125I]-labeled styrylbenzene; type: ADME, organism-based; settings: in vivo, in the assay text read “thioflavin” for “styrylbenzene”; outline: as §2
Mus musculus [26] = experiment: Biodistribution was measured in mice heart 6 hours after intravenous injection of [125I]-labeled styrylbenzene.; type: ADME, organism-based; settings: in vivo; outline: as §2
Mus musculus [27] = experiment: Biodistribution was measured in mice skin 30 minutes after intravenous injection of [125I]-labeled styrylbenzene.; type: ADME, organism-based, Zone of skin; settings: in vivo, 0.5 h; outline: as §2
Mus musculus [28] = experiment: Biodistribution was measured in mice liver 60 minutes after intravenous injection of [125I]-labeled styrylbenzene.; type: ADME, organism-based; settings: in vivo, 1 h; outline: as §2
Mus musculus [29] = experiment: Biodistribution was measured in mice lung 60 minutes after intravenous injection of [125I]-labeled styrylbenzene.; type: ADME, organism-based; settings: in vivo, 1 h; outline: as §2
Mus musculus [30] = experiment: Biodistribution was measured in mice skin 60 minutes after intravenous injection of [125I]-labeled styrylbenzene.; type: ADME, organism-based, Zone of skin; settings: in vivo, 1 h; outline: as §2
Mus musculus [31] = experiment: Biodistribution was measured in mice muscle 60 minutes after intravenous injection of [125I]-labeled styrylbenzene.; type: ADME, organism-based, Muscle tissue; settings: in vivo, 1 h; outline: as §2
Mus musculus [32] = experiment: Biodistribution was measured in mice liver 2 minutes after intravenous injection of [125I]-labeled styrylbenzene.; type: ADME, organism-based; settings: in vivo; outline: as §2
Mus musculus [33] = experiment: Biodistribution was measured in mice heart 24 hours after intravenous injection of [125I]-labeled styrylbenzene.; type: ADME, organism-based; settings: in vivo; outline: as §2
Mus musculus [34] = experiment: Biodistribution was measured in mice brain 6 hours after intravenous injection of [125I]-labeled styrylbenzene; type: ADME, organism-based; settings: in vivo; outline: as §2
Mus musculus [35] = experiment: Biodistribution was measured in mice spleen 2 minutes after intravenous injection of [125I]-labeled styrylbenzene.; type: ADME, organism-based; settings: in vivo; outline: as §2
Mus musculus [36] = experiment: Biodistribution was measured in mice lung 30 minutes after intravenous injection of [125I]-labeled styrylbenzene.; type: ADME, organism-based; settings: in vivo, 0.5 h; outline: as §2
Mus musculus [37] = experiment: Biodistribution was measured in mice muscle 30 minutes after intravenous injection of [125I]-labeled styrylbenzene.; type: ADME, organism-based, Muscle tissue; settings: in vivo, 0.5 h; outline: as §2
Mus musculus [38] = experiment: Biodistribution was measured in mice blood 24 hours after intravenous injection of [125I]-labeled styrylbenzene.; type: ADME, organism-based; settings: in vivo; outline: as §2
Mus musculus [39] = experiment: Biodistribution was measured in mice lung 6 hours after intravenous injection of [125I]-labeled styrylbenzene.; type: ADME, organism-based; settings: in vivo, in the assay text read “thioflavin” for “styrylbenzene”; outline: as §2
Mus musculus [40] = experiment: Biodistribution was measured in mice heart 60 minutes after intravenous injection of [125I]-labeled styrylbenzene.; type: ADME, organism-based; settings: in vivo, 1 h; outline: as §2
Mus musculus [41] = experiment: Biodistribution was measured in mice spleen 24 hours after intravenous injection of [125I]-labeled styrylbenzene.; type: ADME, organism-based; settings: in vivo
Mus musculus [42] = experiment: Biodistribution was measured in mice spleen 30 minutes after intravenous injection of [125I]-labeled styrylbenzene.; type: ADME, organism-based; settings: in vivo, 0.5 h; outline: as §3
Mus musculus [43] = experiment: Biodistribution was measured in mice kidney 6 hours after intravenous injection of [125I]-labeled styrylbenzene.; type: ADME, organism-based; settings: in vivo; outline: as §2
Mus musculus [44] = experiment: Biodistribution was measured in mice kidney 24 hours after intravenous injection of [125I]-labeled styrylbenzene.; type: ADME, organism-based; settings: in vivo; outline: as §2
Mus musculus [45] = experiment: Biodistribution was measured in mice skin 2 minutes after intravenous injection of [125I]-labeled styrylbenzene.; type: ADME, organism-based, Zone of skin; settings: in vivo; outline: as §2
Mus musculus [46] = experiment: Biodistribution was measured in mice lung 24 hours after intravenous injection of [125I]-labeled styrylbenzene.; type: ADME, organism-based; settings: in vivo, in the assay text read “thioflavin” for “styrylbenzene”; outline: as §2
[47] = molecular target: T1, Amyloid-beta precursor protein; experiment: Inhibition constant of compound on ligand binding to aggregates of Amyloid beta was measured by comparing with [125I]IMSB
Outline: (§4)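 Aβ(1-40) or Aβ(1-42) peptide pre-aggregated at 0.5 or 0.25 mg/mL respectively in pH 7.4 buffer (10 mM sodium phosphate, 1 mM EDTA), 37 °C for 36-42 h with shaking. Fibrils (10-50 nM final) incubated with ¹²⁵I radioligand in 10% EtOH, 3 h at room temperature. Bound ligand separated by GF/B filtration and γ-counted. Ki from nonlinear regression. Three independent experiments, each in duplicate, mean ± SEM.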

[48] = molecular target: T1, Amyloid-beta precursor protein; experiment: Inhibition constant for amyloid beta compared to [125I]TZDM; outline: as §1
[49] = molecular target: T1, Amyloid-beta precursor protein; experiment: Inhibition constant of compound on ligand binding to aggregates of Amyloid beta was measured by comparing with [125I]TZDM; outline: as §4

T1 sequence (P05067 whole entry): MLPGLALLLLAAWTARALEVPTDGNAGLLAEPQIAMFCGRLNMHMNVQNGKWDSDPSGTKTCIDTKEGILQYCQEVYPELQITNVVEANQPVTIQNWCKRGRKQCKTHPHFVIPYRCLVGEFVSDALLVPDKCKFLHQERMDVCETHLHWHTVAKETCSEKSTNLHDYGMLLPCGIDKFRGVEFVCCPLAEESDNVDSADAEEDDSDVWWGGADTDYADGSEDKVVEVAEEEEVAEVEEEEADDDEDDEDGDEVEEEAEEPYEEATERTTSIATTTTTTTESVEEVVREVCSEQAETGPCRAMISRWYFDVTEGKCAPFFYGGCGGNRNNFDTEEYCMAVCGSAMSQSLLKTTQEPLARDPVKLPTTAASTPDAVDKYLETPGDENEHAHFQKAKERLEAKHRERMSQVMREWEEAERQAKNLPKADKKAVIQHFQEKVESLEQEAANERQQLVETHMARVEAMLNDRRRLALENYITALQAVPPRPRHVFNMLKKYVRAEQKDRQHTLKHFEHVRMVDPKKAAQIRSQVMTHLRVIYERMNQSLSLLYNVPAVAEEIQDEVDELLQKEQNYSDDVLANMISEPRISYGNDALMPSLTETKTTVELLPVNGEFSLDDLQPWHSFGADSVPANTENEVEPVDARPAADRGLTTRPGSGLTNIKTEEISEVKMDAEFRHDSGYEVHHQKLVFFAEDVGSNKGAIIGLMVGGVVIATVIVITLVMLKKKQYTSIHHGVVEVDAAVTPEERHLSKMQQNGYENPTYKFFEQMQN

- Ki [1]: > 3000 nM
SMILES: CN(C)c1ccc(-c2nc3ccc(Br)cc3s2)cc1

- Ki [1]: > 2400 nM
SMILES: CN1CCN(c2ccc(-c3nc4ccc(Br)cc4s3)cc2)CC1

- Dose/organ (Mus musculus [2]): 7.99%
- Dose/organ (Mus musculus [3]): 1.59%
- Dose/organ (Mus musculus [4]): 8.06%
- Dose/organ (Mus musculus [5]): 2.44%
- Dose/organ (Mus musculus [6]): 6.46%
- Dose/organ (Mus musculus [7]): 1.64%
- Dose/organ (Mus musculus [8]): 1.89%
- Dose/organ (Mus musculus [9]): 2.19%
- Dose/organ (Mus musculus [10]): 3.05%
- Dose/organ (Mus musculus [11]): 0.69%
- Dose/organ (Mus musculus [12]): 8.02%
- Dose/organ (Mus musculus [13]): 12.8%
- Dose/organ (Mus musculus [14]): 0.22%
- Dose/organ (Mus musculus [15]): 4.16%
- Dose/organ (Mus musculus [16]): 0.91%
- Dose/organ (Mus musculus [17]): 5.15%
- Dose/organ (Mus musculus [18]): 5.79%
- Dose/organ (Mus musculus [19]): 13.24%
- Dose/organ (Mus musculus [20]): 0.6%
- Dose/organ (Mus musculus [21]): 6.65%
- Dose/organ (Mus musculus [22]): 3.17%
- Dose/organ (Mus musculus [23]): 21.22%
- Dose/organ (Mus musculus [24]): 1.49%
- Dose/organ (Mus musculus [25]): 1.5%
- Dose/organ (Mus musculus [26]): 0.22%
- Dose/organ (Mus musculus [27]): 6.07%
- Dose/organ (Mus musculus [28]): 17.2%
- Dose/organ (Mus musculus [29]): 3.38%
- Dose/organ (Mus musculus [30]): 5.63%
- Dose/organ (Mus musculus [31]): 19.46%
- Dose/organ (Mus musculus [32]): 28.84%
- Dose/organ (Mus musculus [33]): 0.08%
- Dose/organ (Mus musculus [34]): 1.08%
- Dose/organ (Mus musculus [35]): 0.89%
- Dose/organ (Mus musculus [36]): 4.14%
- Dose/organ (Mus musculus [37]): 18.82%
- Dose/organ (Mus musculus [38]): 0.41%
- Dose/organ (Mus musculus [39]): 1.15%
- Dose/organ (Mus musculus [40]): 0.66%
- Ki [1]: > 2000 nM
- Dose/organ (Mus musculus [41]): 0.08%
- Dose/organ (Mus musculus [42]): 0.87%
- Dose/organ (Mus musculus [43]): 3.62%
- Dose/organ (Mus musculus [44]): 1.15%
- Dose/organ (Mus musculus [45]): 4.06%
- Dose/organ (Mus musculus [46]): 0.44%
SMILES: CN1CCN(c2ccc(-c3nc4ccc(I)cc4s3)cc2)CC1

- Ki [47]: 0.4 nM
- Ki [48]: > 1000 nM
- Ki [1]: 0.14 nM
- Ki [49]: > 2000 nM
SMILES: O=C(O)c1cc(/N=N/c2ccc(-c3ccc(/N=N/c4ccc(O)c(C(=O)O)c4)cc3)cc2)ccc1O [CHRYSAMINE G]
